From article PMC8841436 (Clinical and Translational Science, 2021)

Legend:
[1] = system: experimental autoimmune encephalomyelitis; experiment: Experimental autoimmune encephalomyelitis; type: in vivo; details: EAE mouse model; unpublished data
[2] = system: healthy volunteers; experiment: Phase 1 safety and tolerability; type: in vivo, human; details: for Diarrhea, participants with adverse event / Headache, participants with adverse event: part B MAD
[3] = Plasma pharmacokinetics, part A; type: in vivo, human; details: for half-life / Tmax / AUC(0-inf) / AUC(0-t) / Cmax: human, in vivo
[4] = Urine pharmacokinetics, 60 mg cohort part A; type: in vivo, human
[5] = Plasma protein binding by equilibrium dialysis; type: in vitro ADME; details: human
[6] = system: lymphocyte subpopulations (T/B/NK/monocyte counts); experiment: Flow cytometry analysis of immune cell subsets in whole blood, part B; type: in vivo, human
How it was run: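 Healthy volunteers got oral liquid test compound (7.5, 15, 30, 60 or 90 mg) or matching placebo once daily for 10 days, fasted. Whole blood was drawn predose on days 1, 4 and 10. Flow cytometry counted T, B, NK and monocytes with CD3, CD4, CD8, CD14, CD19 and CD16/56 antibodies. Naïve (CD19+ CD27-) and memory (CD19+ CD27+) B cells were also counted. Error bars are SD.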

[7] = Plasma pharmacokinetics, part B; details: human, in vivo, n = 8
[8] = 7.5 mg q.d. 10 days, 8 participants
[9] = 15 mg q.d. 10 days, 8 participants
[10] = 30 mg q.d. 10 days, 8 participants
[11] = 60 mg q.d. 10 days, 8 participants
[12] = 90 mg q.d. 10 days, 8 participants
[13] = all tolebrutinib doses, 40 participants

With C=CC(=O)N1CCC[C@@H](n2c(=O)n(-c3ccc(Oc4ccccc4)cc3)c3c(N)nccc32)C1 [tolebrutinib] the “Protection from disease induction” value [1] was “dose‐dependent protection”, the “Serious treatment-emergent adverse events” value ([2]; part A (SAD)) was “no serious treatment‐emergent adverse events” and the Tolerability ([2]; part A (SAD), single doses 5-120 mg) was “well‐tolerated”. The “Severity of treatment-related TEAEs” value ([2]; part B (MAD), all combined dose groups) was “mild”, the “Diarrhea, participants with adverse event” value (from here on “Diarrhea, participants”) [2, 8] was 1 and the “Headache, participants with adverse event” value (“Headache, participants” for short) [2, 8] was 2. For the same molecule, the “Diarrhea, participants” value [2, 9] was 1, the “Headache, participants” value [2, 9] was 1 and the “Diarrhea, participants” value [2, 10] was 2. The “Headache, participants” value [2, 10] was 1, the “Diarrhea, participants” value [2, 11] was 0 and the “Headache, participants” value [2, 11] was 0. The “Diarrhea, participants” value [2, 12] was 5, the “Headache, participants” value [2, 12] was 0 and the “Diarrhea, participants” value [2, 13] was 9. The “Headache, participants” value [2, 13] was 4, the “half‐life (mean)” value ([3]; after oral administration, fasting, across doses) was 1.5 to 2 h and the “Dose proportionality of exposure” value ([3]; dose levels between 15 and 60 mg) was “approximately dose proportional”. It also gave a half-life ([3]; half‐life, plasma, as summarised in CSF section) of 1.5 to 2 h, a Tmax ([3]; po) of ~1 h and an AUC(0-inf) ([3]; po, 5 mg) of 1.39 ng·h/mL. The AUC(0-t) ([3]; po, 5 mg) was 0.57 ng·h/mL, the Cmax ([3]; po, 5 mg) was 0.369 ng/mL and the Tmax ([3]; po, 5 mg) was 1 h. For the same molecule, the half-life ([3]; po, 5 mg, t 1/2, SAD, single oral 5 mg, fasting, mean, n = 6) was 1.92 h, the AUC(0-inf) ([3]; po, 15 mg) was 4.06 ng·h/mL and the AUC(0-t) ([3]; po, 15 mg) was 3.67 ng·h/mL. For the same molecule, the Cmax ([3]; po, 15 mg) was 1.97 ng/mL, the Tmax ([3]; po, 15 mg) was 1 h and the half-life ([3]; po, 15 mg, t 1/2, SAD, single oral 15 mg, fasting, mean, n = 6) was 1.39 h. The AUC(0-inf) ([3]; po, 30 mg) was 6.46 ng·h/mL, the AUC(0-t) ([3]; po, 30 mg) was 6.04 ng·h/mL and the Cmax ([3]; po, 30 mg) was 3.12 ng/mL. For the same molecule, the Tmax ([3]; po, 30 mg) was 1 h, the half-life ([3]; po, 30 mg, t 1/2, SAD, single oral 30 mg, fasting, mean, n = 6) was 1.47 h and the AUC(0-inf) ([3]; po, 60 mg) was 15.9 ng·h/mL. For the same molecule, the AUC(0-t) ([3]; po, 60 mg) was 15.6 ng·h/mL, the Cmax ([3]; po, 60 mg) was 6.89 ng/mL and the Tmax ([3]; po, 60 mg) was 1.5 h. The half-life ([3]; po, 60 mg, t 1/2, SAD, single oral 60 mg, fasting, mean, n = 6) was 1.67 h, the AUC(0-inf) ([3]; po, 120 mg) was 62.6 ng·h/mL and the AUC(0-t) ([3]; po, 120 mg) was 61.6 ng·h/mL. For the same molecule, the Cmax ([3]; po, 120 mg) was 32.3 ng/mL, the Tmax ([3]; po, 120 mg) was 1 h and the half-life ([3]; po, 120 mg, t 1/2, SAD, single oral 120 mg, fasting, mean, n = 6) was 2.18 h. For the same molecule, the “Dose proportionality of Cmax and AUC (power model)” value ([3]; single doses 5 to 120 mg) was “more than dose proportional”, the CL renal ([4]; human, urine, po, 60 mg) was ~5 mL/min and the “total mean amount recovered unchanged in urine” value ([4]; single oral 60 mg, fasted, after 12 h) was 4.2 µg. The fraction unbound [5] was ~0.065, the “circulating total B cell levels (both naïve and memory B cells)” value ([6]; day 4 and day 10, all part B cohorts) was “Elevated” and the B cell depletion ([6]; part B MAD) was “did not result in B cell depletion”. The “other immune cell populations: T cells (total CD3, CD4, CD8), monocytes, NK” value ([6]; part B MAD) was “No changes”, the AUC ([7]; 7.5 mg, AUC0‐24, MAD 7.5 mg q.d., Day 1, mean) was 2.12 ng·h/mL and the AUC ([7]; 7.5 mg, AUC0‐24, MAD 7.5 mg q.d., Day 10, mean) was 3.07 ng·h/mL. For the same molecule, the Cmax ([7]; 7.5 mg, MAD 7.5 mg q.d., Day 1, mean) was 1.17 ng/mL, the Cmax ([7]; 7.5 mg, MAD 7.5 mg q.d., Day 10, mean) was 1.32 ng/mL and the Tmax ([7]; 7.5 mg, MAD 7.5 mg q.d., Day 1, median (min – max)) was 1 h. For the same molecule, the Tmax ([7]; 7.5 mg, MAD 7.5 mg q.d., Day 10, median (min – max)) was 1 h, the half-life ([7]; 7.5 mg, t 1/2, MAD 7.5 mg q.d., Day 1, mean) was 1.45 h and the half-life ([7]; 7.5 mg, t 1/2, MAD 7.5 mg q.d., Day 10, mean) was 1.57 h. For the same molecule, the AUC ([7]; 15 mg, AUC0‐24, MAD 15 mg q.d., Day 1, mean) was 3.82 ng·h/mL, the AUC ([7]; 15 mg, AUC0‐24, MAD 15 mg q.d., Day 10, mean) was 5.85 ng·h/mL and the Cmax ([7]; 15 mg, MAD 15 mg q.d., Day 1, mean) was 1.96 ng/mL. The Cmax ([7]; 15 mg, MAD 15 mg q.d., Day 10, mean) was 2.51 ng/mL, the Tmax ([7]; 15 mg, MAD 15 mg q.d., Day 1, median (min – max)) was 1 h and the Tmax ([7]; 15 mg, MAD 15 mg q.d., Day 10, median (min – max)) was 1 h. For the same molecule, the half-life ([7]; 15 mg, t 1/2, MAD 15 mg q.d., Day 1, mean) was 1.4 h, the half-life ([7]; 15 mg, t 1/2, MAD 15 mg q.d., Day 10, mean) was 1.68 h and the AUC ([7]; 30 mg, AUC0‐24, MAD 30 mg q.d., Day 1, mean) was 9.67 ng·h/mL. The AUC ([7]; 30 mg, AUC0‐24, MAD 30 mg q.d., Day 10, mean) was 14.9 ng·h/mL, the Cmax ([7]; 30 mg, MAD 30 mg q.d., Day 1, mean) was 6.25 ng/mL and the Cmax ([7]; 30 mg, MAD 30 mg q.d., Day 10, mean) was 7.46 ng/mL. It also gave a Tmax ([7]; 30 mg, MAD 30 mg q.d., Day 1, median (min – max)) of 0.75 h, a Tmax ([7]; 30 mg, MAD 30 mg q.d., Day 10, median (min – max)) of 1 h and a half-life ([7]; 30 mg, t 1/2, MAD 30 mg q.d., Day 1, mean) of 1.6 h. For the same molecule, the half-life ([7]; 30 mg, t 1/2, MAD 30 mg q.d., Day 10, mean) was 2.02 h, the AUC ([7]; 60 mg, AUC0‐24, MAD 60 mg q.d., Day 1, mean) was 24.3 ng·h/mL and the AUC ([7]; 60 mg, AUC0‐24, MAD 60 mg q.d., Day 10, mean) was 18.2 ng·h/mL. The Cmax ([7]; 60 mg, MAD 60 mg q.d., Day 1, mean) was 8.47 ng/mL, the Cmax ([7]; 60 mg, MAD 60 mg q.d., Day 10, mean) was 6.69 ng/mL and the Tmax ([7]; 60 mg, MAD 60 mg q.d., Day 1, median (min – max)) was 1.25 h. It also gave a Tmax ([7]; 60 mg, MAD 60 mg q.d., Day 10, median (min – max)) of 1.5 h, a half-life ([7]; 60 mg, t 1/2, MAD 60 mg q.d., Day 1, mean) of 1.98 h and a half-life ([7]; 60 mg, t 1/2, MAD 60 mg q.d., Day 10, mean) of 2.37 h. It also gave an AUC ([7]; 90 mg, AUC0‐24, MAD 90 mg q.d., Day 1, mean) of 35.5 ng·h/mL, an AUC ([7]; 90 mg, AUC0‐24, MAD 90 mg q.d., Day 10, mean) of 56.6 ng·h/mL and a Cmax ([7]; 90 mg, MAD 90 mg q.d., Day 1, mean) of 19.3 ng/mL. It also gave a Cmax ([7]; 90 mg, MAD 90 mg q.d., Day 10, mean) of 21.7 ng/mL, a Tmax ([7]; 90 mg, MAD 90 mg q.d., Day 1, median (min – max)) of 1 h and a Tmax ([7]; 90 mg, MAD 90 mg q.d., Day 10, median (min – max)) of 1.5 h. For the same molecule, the half-life ([7]; 90 mg, t 1/2, MAD 90 mg q.d., Day 1, mean) was 2.1 h and the half-life ([7]; 90 mg, t 1/2, MAD 90 mg q.d., Day 10, mean) was 2.83 h.
